The term MIC denotes the smallest concentration in the dilution series that meets the test's criterion for growth inhibition. Low values mean greater potency, high ones weaker potency.

≈ marks a conversion by molar mass, not a printed value.

Common to all, as to type: functional
Experiment [1] has as its system Candida parapsilosis. Put plainly: Antimicrobial activity against Candida parapsilosis ATCC 22019 after 48 hrs by microdilution broth method. To be noted: Lodderomyces parapsilosis, ATCC 22019, 48 h. The essentials: (§1)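 Yeasts were grown overnight on Sabouraud dextrose agar at 35°C, suspended in water, and adjusted at 530 nm to McFarland 0.5 (approximately 1-5 x 10^6 CFU/ml). They were then diluted 1:100 and 1:20 in RPMI 1640 with 0.165 M MOPS and 2% glucose. Compound in DMSO was tested at ten concentrations, 0.25–256 mg/L, with incubation at 35°C. At 48 h, MIC was read spectrophotometrically as 50% turbidity reduction versus growth control.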
In general terms: Broth dilution looks for growth in wells or tubes with falling amounts of substance.

Experiment [2] relates to Pichia kudriavzevii. Put plainly: Antimicrobial activity against Candida krusei isolate 31 after 48 hrs by microdilution broth method. The following applies: isolate 31, 48 h. In outline:
as §1

The test system of experiment [3] is Candida albicans. Put plainly: Antimicrobial activity against Candida albicans isolate 48 after 48 hrs by microdilution broth method. The following applies: isolate 48, 48 h. The essentials: as §1
For experiment [4], the system named is Pichia kudriavzevii. Put plainly: Antimicrobial activity against Candida krusei isolate 48 after 48 hrs by microdilution broth method.
The test system of experiment [5] is Nakaseomyces glabratus. Put plainly: Antimicrobial activity against Candida glabrata isolate 30 after 48 hrs by microdilution broth method. The essentials: as §1
Experiment [6] relates to Cryptococcus deneoformans. Put plainly: Antimicrobial activity against Cryptococcus neoformans var. neoformans isolate 27 after 48 hrs by microdilution broth method. To be noted: isolate 27, 48 h. The essentials: as §1
Experiment [7] relates to Candida tropicalis. Put plainly: Antimicrobial activity against Candida tropicalis isolate 33 after 48 hrs by microdilution broth method. To be noted: isolate 33, 48 h. The essentials: as §1
Experiment [8] relates to Nakaseomyces glabratus. Put plainly: Antimicrobial activity against Candida glabrata isolate 49 after 48 hrs by microdilution broth method. The essentials: as §1
Experiment [9] relates to Candida albicans. Put plainly: Antimicrobial activity against Candida albicans isolate 47 after 48 hrs by microdilution broth method. The following applies: isolate 47, 48 h. The essentials: as §1
Experiment [10] has as its system Pichia kudriavzevii. Put plainly: Antimicrobial activity against Candida krusei isolate 43 after 48 hrs by microdilution broth method.
Experiment [11] has as its system Nakaseomyces glabratus. Put plainly: Antimicrobial activity against Candida glabrata isolate 32 after 48 hrs by microdilution broth method. The following applies: isolate 32, 48 h. In outline: as §1
The test system of experiment [12] is Candida tropicalis. Put plainly: Antimicrobial activity against Candida tropicalis isolate 15 after 48 hrs by microdilution broth method. The following applies: isolate 15, 48 h. The essentials:
as §1

The test system of experiment [13] is Candida parapsilosis. Put plainly: Antimicrobial activity against Candida parapsilosis isolate 19 after 48 hrs by microdilution broth method. To be noted: Lodderomyces parapsilosis, isolate 19, 48 h. The essentials: as §1
In experiment [14] the test system is Candida albicans. Put plainly: Antimicrobial activity against Candida albicans isolate 31 after 48 hrs by microdilution broth method. The following applies: isolate 31, 48 h. In outline: as §1
The subject of experiment [15] is Candida parapsilosis. Put plainly: Antimicrobial activity against Candida parapsilosis isolate 39 after 48 hrs by microdilution broth method. The following applies: Lodderomyces parapsilosis, isolate 39, 48 h. In outline: (§2)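 Yeasts grown overnight on Sabouraud dextrose agar at 35°C, suspended in sterile water, and adjusted to McFarland 0.5 at 530 nm (about 1-5 x 10^6 CFU/ml), then diluted 1:100 and 1:20 in RPMI 1640 with 0.165 M MOPS and 2% glucose. Compound in DMSO tested at ten concentrations, 0.25-256 mg/L, at 35°C. MIC read spectrophotometrically at 48 h as 50% turbidity reduction versus growth control.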

For experiment [16], the system named is Candida tropicalis. Put plainly: Antimicrobial activity against Candida tropicalis isolate 22 after 48 hrs by microdilution broth method. To be noted: isolate 22, 48 h. The essentials: as §1
Experiment [17] concerns Candida parapsilosis. Put plainly: Antimicrobial activity against Candida parapsilosis isolate 26 after 48 hrs by microdilution broth method. To be noted: Lodderomyces parapsilosis, isolate 26, 48 h. In outline:
as §1

The subject of experiment [18] is Cryptococcus deneoformans. Put plainly: Antimicrobial activity against Cryptococcus neoformans var. neoformans isolate 25 after 48 hrs by microdilution broth method. The following applies: isolate 25, 48 h. The essentials:
as §1

The subject of experiment [19] is Pichia kudriavzevii. Put plainly: Antimicrobial activity against Candida krusei ATCC 6258 after 48 hrs by microdilution broth method. The following applies: ATCC 6258, 48 h.
Experiment [20] concerns Candida albicans. Put plainly: Antimicrobial activity against Candida albicans ATCC 90028 after 48 hrs by microdilution broth method. To be noted: ATCC 90028, 48 h. The essentials: as §2
Experiment [21] deals with Candida tropicalis. Put plainly: Antimicrobial activity against Candida tropicalis isolate 11 after 48 hrs by microdilution broth method. To be noted: isolate 11, 48 h. In outline: as §1
Experiment [22] relates to Cryptococcus deneoformans. Put plainly: Antimicrobial activity against Cryptococcus neoformans var. neoformans isolate 14 after 48 hrs by microdilution broth method. To be noted: isolate 14, 48 h. The essentials:
as §1

Experiment [23] deals with Nakaseomyces glabratus. Put plainly: Antimicrobial activity against Candida glabrata isolate 46 after 48 hrs by microdilution broth method. The essentials:
as §1

Experiment [24] concerns Cryptococcus deneoformans. Put plainly: Antimicrobial activity against Cryptococcus neoformans var. neoformans isolate 30 after 48 hrs by microdilution broth method. The following applies: isolate 30, 48 h. The essentials: as §1
Experiment [25] concerns Candida albicans. Put plainly: Antimicrobial activity against Candida albicans isolate 41 after 48 hrs by microdilution broth method. The following applies: isolate 41, 48 h. In outline:
as §1

Experiment [26] relates to Candida parapsilosis. Put plainly: Antimicrobial activity against Candida parapsilosis isolate 44 after 48 hrs by microdilution broth method. The following applies: Lodderomyces parapsilosis, isolate 44, 48 h. In outline:
as §1

For the compound `Cc1ccc(S(=O)(=O)/N=[N+](\[O-])c2c(-c3cccs3)nn(C)c2C)cc1`, the minimal inhibitory concentration (MIC) is more than 128 µg/mL against Candida parapsilosis [1]; more than 128 µg/mL against Pichia kudriavzevii [2]; more than 128 µg/mL in the experiment on Candida albicans [3]; more than 128 µg/mL in the experiment with Pichia kudriavzevii [4]; more than 128 µg/mL with Nakaseomyces glabratus [5]; 64 µg/mL (≈ 170 µM) in [6]. In addition, the minimum inhibitory concentration (MIC) against Candida tropicalis [7], with Nakaseomyces glabratus [8], with Candida albicans [9], against Pichia kudriavzevii [10], against Nakaseomyces glabratus [11] and in the experiment with Candida tropicalis [12] was more than 128 µg/mL each time. For the same compound, the MIC is more than 128 µg/mL against Candida parapsilosis [13]; more than 128 µg/mL in the experiment on Candida albicans [14]; more than 128 µg/mL against Candida parapsilosis [15]; more than 128 µg/mL against Candida tropicalis [16]; more than 128 µg/mL in the experiment on Candida parapsilosis [17]; 128 µg/mL (≈ 340 µM) in experiment [18]. In addition, the MIC against Pichia kudriavzevii [19] is more than 128 µg/mL; with Candida albicans [20], more than 128 µg/mL; in the experiment on Candida tropicalis [21] it was more than 128 µg/mL; in [22], 64 µg/mL (≈ 170 µM); in the experiment with Nakaseomyces glabratus [23] it was more than 128 µg/mL; in experiment [24] it was 128 µg/mL (≈ 340 µM).
For `C[C@@H]1[C@H](O)[C@@H](C)/C=C/C=C/C=C/C=C/C=C/C=C/C=C/[C@H](O[C@@H]2O[C@H](C)[C@@H](O)[C@H](N)[C@@H]2O)C[C@@H]2O[C@](O)(C[C@@H](O)C[C@@H](O)[C@H](O)CC[C@@H](O)C[C@@H](O)CC(=O)O[C@H]1C)C[C@H](O)[C@H]2C(=O)O` [AMPHOTERICIN B], the MIC in the experiment on Candida parapsilosis [1] was 1 µg/mL (≈ 1.08 µM); against Pichia kudriavzevii [2] it was 0.5 µg/mL (≈ 0.541 µM); with Candida albicans [3] it was 0.5 µg/mL (≈ 0.541 µM); in experiment [6], 0.12 µg/mL (≈ 0.13 µM); against Candida tropicalis [7], 1 µg/mL (≈ 1.08 µM); in the experiment on Candida albicans [25] it was 0.5 µg/mL (≈ 0.541 µM). For the same compound, the MIC with Nakaseomyces glabratus [8] turned out to be 0.5 µg/mL (≈ 0.541 µM); in the experiment with Candida albicans [9] it was 1 µg/mL (≈ 1.08 µM); against Nakaseomyces glabratus [11] it was 0.5 µg/mL (≈ 0.541 µM); in the experiment with Candida tropicalis [12], 1 µg/mL (≈ 1.08 µM); with Candida parapsilosis [26], 0.5 µg/mL (≈ 0.541 µM); against Candida parapsilosis [13], 0.5 µg/mL (≈ 0.541 µM). Besides, the MIC (against Candida albicans [14]; in the experiment with Candida parapsilosis [15]; against Candida tropicalis [16]; with Candida parapsilosis [17]; in experiment [18]; with Candida albicans [20]) was 0.5 µg/mL (≈ 0.541 µM) each time. In addition, the minimal inhibitory concentration (MIC) with Candida tropicalis [21] amounted to 1 µg/mL (≈ 1.08 µM); in experiment [22] it was 0.25 µg/mL (≈ 0.271 µM); in the experiment on Nakaseomyces glabratus [23], 1 µg/mL (≈ 1.08 µM); in [24] it was 0.5 µg/mL (≈ 0.541 µM).
With `OC(Cn1cncn1)(Cn1cncn1)c1ccc(F)cc1F` [FLUCONAZOLE], the minimal inhibitory concentration (MIC) in the experiment on Candida parapsilosis [1] turned out to be 2 µg/mL (≈ 6.53 µM); against Pichia kudriavzevii [2] it was 32 µg/mL (≈ 104 µM); in the experiment on Candida albicans [3], 0.12 µg/mL (≈ 0.392 µM); against Pichia kudriavzevii [4] it was 32 µg/mL (≈ 104 µM); in [6], 2 µg/mL (≈ 6.53 µM); in the experiment on Candida tropicalis [7], 1 µg/mL (≈ 3.27 µM). Also, the MIC in the experiment on Candida albicans [25] was 0.12 µg/mL (≈ 0.392 µM); against Candida albicans [9], 0.25 µg/mL (≈ 0.816 µM); in the experiment on Pichia kudriavzevii [10], 64 µg/mL (≈ 209 µM); against Nakaseomyces glabratus [11], more than 256 µg/mL; with Candida tropicalis [12] it was 1 µg/mL (≈ 3.27 µM); in the experiment with Candida parapsilosis [26] it was 2 µg/mL (≈ 6.53 µM). Moreover, the MIC against Candida parapsilosis [13] stood at 1 µg/mL (≈ 3.27 µM); against Candida albicans [14] it was 0.25 µg/mL (≈ 0.816 µM); in the experiment with Candida parapsilosis [15], 1 µg/mL (≈ 3.27 µM); against Candida tropicalis [16], 2 µg/mL (≈ 6.53 µM); in the experiment on Candida parapsilosis [17] it was 1 µg/mL (≈ 3.27 µM); in experiment [18], 2 µg/mL (≈ 6.53 µM). Further, the minimal inhibitory concentration (MIC) against Pichia kudriavzevii [19] turned out to be 32 µg/mL (≈ 104 µM); in the experiment on Candida albicans [20] it was 0.12 µg/mL (≈ 0.392 µM); against Candida tropicalis [21] it was 1 µg/mL (≈ 3.27 µM); in experiment [22] it was 0.5 µg/mL (≈ 1.63 µM); in the experiment on Nakaseomyces glabratus [23] it was 16 µg/mL (≈ 52.2 µM); in experiment [24], 4 µg/mL (≈ 13.1 µM).
As for `CC[C@@H]([C@H](C)O)n1ncn(-c2ccc(N3CCN(c4ccc(OC[C@@H]5CO[C@@](Cn6cncn6)(c6ccc(F)cc6F)C5)cc4)CC3)cc2)c1=O` [POSACONAZOLE], the MIC against Candida parapsilosis [1] was determined as 0.12 µg/mL (≈ 0.171 µM); in the experiment with Pichia kudriavzevii [2] it was 0.25 µg/mL (≈ 0.357 µM); in the experiment on Candida albicans [3], 0.008 µg/mL (≈ 0.0114 µM); in the experiment with Pichia kudriavzevii [4], 0.25 µg/mL (≈ 0.357 µM); in the experiment with Nakaseomyces glabratus [5], 0.5 µg/mL (≈ 0.713 µM); in experiment [6] it was 0.06 µg/mL (≈ 0.0856 µM). Further, the minimum inhibitory concentration (MIC) in the experiment on Candida tropicalis [7] was 0.12 µg/mL (≈ 0.171 µM); against Candida albicans [25], 0.016 µg/mL (≈ 0.0228 µM); in the experiment on Nakaseomyces glabratus [8], 0.25 µg/mL (≈ 0.357 µM); against Candida albicans [9] it was 0.016 µg/mL (≈ 0.0228 µM); against Pichia kudriavzevii [10], 0.5 µg/mL (≈ 0.713 µM); with Nakaseomyces glabratus [11], more than 8 µg/mL. For the same compound, the MIC in the experiment on Candida tropicalis [12] turned out to be 0.25 µg/mL (≈ 0.357 µM); against Candida parapsilosis [26], 0.03 µg/mL (≈ 0.0428 µM); against Candida parapsilosis [13], 0.03 µg/mL (≈ 0.0428 µM); against Candida albicans [14] it was 0.008 µg/mL (≈ 0.0114 µM); against Candida parapsilosis [15] it was 0.06 µg/mL (≈ 0.0856 µM); in the experiment on Candida tropicalis [16], 0.25 µg/mL (≈ 0.357 µM). Moreover, the minimal inhibitory concentration (MIC) is 0.03 µg/mL (≈ 0.0428 µM) in the experiment with Candida parapsilosis [17]; 0.06 µg/mL (≈ 0.0856 µM) in experiment [18]; 0.25 µg/mL (≈ 0.357 µM) in the experiment with Pichia kudriavzevii [19]; 0.008 µg/mL (≈ 0.0114 µM) in the experiment on Candida albicans [20]; 0.12 µg/mL (≈ 0.171 µM) against Candida tropicalis [21]; 0.03 µg/mL (≈ 0.0428 µM) in experiment [22]. For the same compound, the MIC in the experiment on Nakaseomyces glabratus [23] stood at 1 µg/mL (≈ 1.43 µM); in experiment [24], 0.12 µg/mL (≈ 0.171 µM).

Values taken from ChEMBL document CHEMBL1777788, “Synthesis and in vitro antimicrobial activities of new (cyano-NNO-azoxy)pyrazole derivatives” (2011).
